From ChEMBL document CHEMBL1125410, “Selective irreversible inhibitors of aldose reductase” (J Med Chem, 1992)

Tests used:
[1] = molecular target: Aldo-keto reductase family 1 member B1 (Rattus norvegicus, UniProt P07943); assay: Compound was evaluated for the inhibition of Rat Lens Aldose reductase (RLAR)
Procedure, shortened: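 Purified rat lens aldose reductase and rat kidney aldehyde reductase, each homogeneous on SDS-PAGE. The 1.0 mL assay held equal enzyme units in 0.10 M Na,K phosphate (pH 6.2), 0.3 mM NADPH, 10 mM DL-glyceraldehyde and inhibitor. The NADPH decrease at 340 nm was followed over 4 min, with no-substrate absorbance controls. IC50 is given as mean ± SD.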

[2] = molecular target: Aldo-keto reductase family 1 member B1 (Rattus norvegicus) (UniProt P07943); assay: Compound was evaluated for irreversible inhibition of Rat Lens Aldose reductase (RLAR) at 10e-4 M
Procedure, shortened: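 Each purified reductase was desalted into 0.1 M phosphate (pH 7.4) to remove glycerol and 2-mercaptoethanol. Enzyme (ca. 0.3 unit/mL) was exposed to inhibitor or buffer alone for 15 min at room temperature. A 400 µL aliquot was then desalted into pH 7.0 phosphate with 10 mM 2-mercaptoethanol, and BSA was added. The eluate was kept on ice, and residual activity was read from NADPH loss at 340 nm with DL-glyceraldehyde. Runs were at least triplicate and averaged.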

[3] = Ratio of IC50(RKALR) vs IC50(RLAR)
[4] = molecular target: Aldo-keto reductase family 1 member B1 (Rattus norvegicus) (UniProt P07943); assay: Protection by the compound of irreversible inhibition of Rat Lens Aldose reductase by [5-(2-Iodo-acetyl)-1,3-dioxo-1H,3H-benzo[de]isoquinolin-2-yl]-acetic acid(0.1 mM) at 0.01 mM concentration; type: functional
Procedure, shortened: (§1)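 Rat lens aldose reductase was desalted into 0.1 M phosphate (pH 7.4). The enzyme was preincubated 5 min with the reversible inhibitor, then the iodoacetamide label was added for a further 5 min. Unreacted reagent was removed by desalting into buffer with 10 mM 2-mercaptoethanol, BSA was added, and residual activity was read by NADPH loss at 340 nm. Runs were at least triplicate and averaged.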

[5] = molecular target: Aldo-keto reductase family 1 member B1 (Rattus norvegicus) (UniProt P07943); assay: Protection by the compound of irreversible inhibition of Rat Lens Aldose reductase by [5-(2-Iodo-acetyl)-1,3-dioxo-1H,3H-benzo[de]isoquinolin-2-yl]-acetic acid(0.01 mM) at 1 mM concentration; type: functional; procedure, shortened: as §1
[6] = molecular target: Aldo-keto reductase family 1 member B1 (Rattus norvegicus) (UniProt P07943); assay: Protection by the compound of irreversible inhibition of Rat Lens Aldose reductase by [5-(2-Iodo-acetyl)-1,3-dioxo-1H,3H-benzo[de]isoquinolin-2-yl]-acetic acid(0.01 mM) at 0.1 mM concentration; type: functional; procedure, shortened: as §1
[7] = molecular target: Aldo-keto reductase family 1 member B1 (Rattus norvegicus) (UniProt P07943); assay: Protection by the compound of irreversible inhibition of Rat Lens Aldose reductase by [5-(2-Iodo-acetyl)-1,3-dioxo-1H,3H-benzo[de]isoquinolin-2-yl]-acetic acid(0.01 mM) at 0.01 mM concentration; type: functional; procedure, shortened: as §1
[8] = molecular target: Aldo-keto reductase family 1 member B1 (Rattus norvegicus) (UniProt P07943); assay: Protection by the compound of irreversible inhibition of Rat Lens Aldose reductase by [5-(2-Iodo-acetyl)-1,3-dioxo-1H,3H-benzo[de]isoquinolin-2-yl]-acetic acid(0.1 mM) at 1 mM concentration; type: functional; procedure, shortened: as §1
[9] = molecular target: Aldo-keto reductase family 1 member B1 (Rattus norvegicus) (UniProt P07943); assay: Protection by the compound of irreversible inhibition of Rat Lens Aldose reductase by [5-(2-Iodo-acetyl)-1,3-dioxo-1H,3H-benzo[de]isoquinolin-2-yl]-acetic acid(0.1 mM) at 0.1 mM concentration; type: functional; procedure, shortened: as §1
[10] = test system: Aldehyde reductase AKR1A1 (Rattus norvegicus); assay: Compound was evaluated for irreversible inhibition of Rat kidney Aldehyde reductase (RKALR) at 10e-4 M

SMILES: O=C(O)CN1C(=O)c2cccc3cc(NC(=O)CBr)cc(c23)C1=O
- IC50 [1]: 600 nM
- inhibition [2]: 46%
- Ratio [3]: 13 Ratio

SMILES: CC(=O)Nc1cc2c3c(cccc3c1)C(=O)N(CC(=O)O)C2=O
- Protection [4]: 17%
- Protection [5]: 100%
- Protection [6]: 43%
- Protection [7]: 11%
- IC50 [1]: 640 nM
- Protection [8]: 39%
- Protection [9]: 19%
- Ratio [3]: 10

SMILES: O=C(O)CN1C(=O)c2cccc3cc(C(=O)CI)cc(c23)C1=O
- inhibition [2]: 89%

SMILES: O=C(O)CN1C(=O)c2cccc3cc(N=C=S)cc(c23)C1=O
- inhibition [10]: 0%
